RGS4 block – inhibitors of human RGS4; AID 463165; B-score at 10 µM; 0.45% of 310,000 active; P49798; HEK293 M3R/RGS4 inducible, Fluo-4 calcium flux; stronger effect = higher value; triggered by carbachol at its EC20;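 active means B-score, a plate-corrected calcium signal, over three deviations above library mean, with baseline fluorescence within five deviations of library mean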;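 further: RGS4 expression induced by doxycycline in cells with stable M3 receptor; B-score is computed from the integrated fluorescence ratio over baseline after carbachol; higher B-score means a larger calcium signal and so more RGS4 inhibition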
Target sequence (P49798 whole entry, looked up): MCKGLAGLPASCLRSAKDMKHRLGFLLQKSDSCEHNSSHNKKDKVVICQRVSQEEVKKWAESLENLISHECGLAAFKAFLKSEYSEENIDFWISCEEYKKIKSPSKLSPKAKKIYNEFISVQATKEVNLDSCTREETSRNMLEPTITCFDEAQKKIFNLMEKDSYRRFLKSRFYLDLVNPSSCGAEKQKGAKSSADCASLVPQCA
MrgX1 allo act – human MrgX1 positive allosteric modulation, primary screen; MrgX1-HEK293, Fluo-4 calcium flux, FDSS; stronger effect = higher value; B-score at 10 µM; 0.63% of 310,000 active; AID 588675;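 active means plate-corrected calcium response at least 3 library SD above typical, normal starting fluorescence, not activating the receptor alone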;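 further: compound read alongside a low EC10 to EC30 dose of BAM8-22 agonist; peak minus trough fluorescence over baseline measured at the second addition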
Target sequence (Q96LB2 whole entry, looked up): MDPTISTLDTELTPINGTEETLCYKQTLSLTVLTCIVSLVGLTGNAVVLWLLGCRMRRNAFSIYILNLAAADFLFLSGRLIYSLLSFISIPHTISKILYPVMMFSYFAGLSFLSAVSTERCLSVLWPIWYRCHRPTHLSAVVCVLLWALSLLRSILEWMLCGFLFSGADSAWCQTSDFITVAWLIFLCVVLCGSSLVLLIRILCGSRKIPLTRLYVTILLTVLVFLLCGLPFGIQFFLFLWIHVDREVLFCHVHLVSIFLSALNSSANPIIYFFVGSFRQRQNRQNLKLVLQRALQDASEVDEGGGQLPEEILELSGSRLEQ
RGS4 act – RGS4 potentiation or activation; HEK293 M3R/inducible RGS4, carbachol calcium flux Fluo4; stronger effect = lower value; B-score at 10 µM; 0.92% of 310,000 active; AID 463111;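 active means B-score of the integrated calcium signal more than 4 SD below the library mean, with starting fluorescence not abnormally high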;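 further: negative B-score means reduced calcium response which marks RGS4 activation or potentiation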
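Also added: carbachol at ECmax as muscarinic agonist stimulus; Assay system: HEK293 cells with stable M3R and inducible RGS4; Timing: overnight RGS4 induction, 30 min dye load 37 °C, 20 min compound RT; Measured by: Fluo4-AM (2 µM) calcium-flux fluorescence, kinetic read.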
MrgX1 agonist – human MrgX1 receptor agonism, primary screen | Q96LB2 | MrgX1-HEK293 cells, Fluo-4 calcium fluorescence, agonist mode; stronger effect = higher value | B-score at 10 µM | 0.44% of 310,000 active;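 active means calcium response B-score plate-corrected fluorescence ratio at least 3 library SD, with starting fluorescence B-score inside 5 SD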
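System – MrgX1-expressing HEK293 cells · Incubation – cells plated overnight, dye loaded 0.5 h 37 °C, 0.5 h room temperature · Technique – kinetic Fluo-4 NW fluorescence of intracellular calcium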
MrgX1 antag – blocks BAM8-22 activation of human MrgX1 receptor | Q96LB2 | MRGX1-HEK293 calcium flux, Fluo-4, BAM8-22 antagonism; stronger effect = lower value | B-score at 10 µM | 1.3% of 310,000 active | AID 588676;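 active means calcium-response B-score plate-corrected more than 3 library SD below zero, starting fluorescence within 5 deviations, no agonist response on first addition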;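 further: peak minus trough fluorescence over baseline after final BAM8-22 challenge near maximal dose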
Numbers without * were called inactive; i = inactive; · = no result shown. A selection: hits, their analogues and other compounds. The true share with any hit is near 3.5%.

SMILES | RGS4 block | MrgX1 allo act | RGS4 act | MrgX1 agonist | MrgX1 antag
CNC(=O)c1cc2cc(OC)ccc2n1CCN(Cc1ccccc1)Cc1ccccc1 | i | i | i | i | -7.79*
O=C(Nc1ccccc1)c1cc2ccccc2c(=O)s1 | i | i | i | i | -7.78*
CCOc1ccc(CC(=O)N2N=C(C)CC2(O)C(F)(F)F)cc1 (stereo unspecified) | i | i | i | i | i
COc1ccc(N2CCN(S(=O)(=O)CCNC(=O)c3ccc(Br)o3)CC2)cc1 | i | i | i | i | i
Cc1cc(=O)oc2cc(NC(=O)Cc3ccccc3[N+](=O)[O-])ccc12 | i | i | i | i | i
COc1ccc(CCn2nc(C)c([N+](=O)[O-])c2C)cc1 | i | i | i | i | -6.51*
CC(C[N+](C)(C)C)OC(=O)C1(c2ccccc2)CCCC1 (stereo unspecified) | i | i | -10.1* | i | i
CC(=O)c1cccc(Oc2cc(NN3CCCCC3)c([N+](=O)[O-])cc2[N+](=O)[O-])c1 | i | i | -7.29* | i | i
CCCC(=O)OCCNC(=O)c1cc2ccccc2oc1=O | i | i | i | i | -5.39*
CC(=O)NCC(=O)OC(C(=O)c1ccccc1)c1ccc(Cl)cc1 (stereo unspecified) | i | i | i | i | i
CN(C)CCNC(=O)c1cccc(S(=O)(=O)Nc2ccc(F)cc2)c1 | i | i | i | i | i
O=C(N/C(=C\c1cccnc1)C(=O)N1CCOCC1)c1ccco1 | i | i | i | i | -4.95*
Cc1ccc(CC(=O)CCc2ccccc2)cc1 | i | i | i | i | i
CCN(CC(=O)Nc1c(F)cccc1F)C(=O)c1ccc(N2CCCCC2)c([N+](=O)[O-])c1 | i | i | i | i | -4.64*
Cc1ccc(-c2nc3sc4c(c3c(=O)n2N)CCCC4)cc1 | i | 13.4* | i | i | i
N=c1c2c(-c3ccccc3)c(-c3ccccc3)n(Cc3ccco3)c2ncn1Cc1ccco1 | i | i | -6.95* | i | -8.09*
O=c1/c(=C\c2cc([N+](=O)[O-])cc([N+](=O)[O-])c2O)sc2nc3ccccc3n12 | · | i | · | 29.1* | i
CCOc1ccc(C(=O)NCC(=O)N2CCN(C/C=C/c3ccccc3)CC2)cc1OCC | i | i | -7.16* | i | i
CCN1CCN(c2nn3c(=O)c4ccccc4nc3c3ccccc23)CC1 | i | i | -8.6* | i | i
CCOC(=O)C1(Cc2ccccc2C)CCCN(C(=O)c2ccc3nccnc3c2)C1 (stereo unspecified) | i | i | -7.12* | i | i
COc1ccc(-c2ccc(/C=C3/C(=N)N4C(C)=CSC4=NC3=O)o2)c([N+](=O)[O-])c1 | i | i | i | 28.8* | i
CSCc1ccc(C(=O)NC(C)c2cnn(-c3ccccn3)c2C)o1 (stereo unspecified) | i | i | i | i | i
COC(=O)[C@@H]1C[C@@H](c2ccccc2)[C@H](C)C1(C)C | · | i | · | i | i
C=C(C)C(=O)N1CC2(CC(c3cccc(NC(=O)/C(C)=C\C)c3)=NO2)C[C@H]1C(N)=O (stereo partly specified) | i | i | i | i | -4.78*
O=C(c1ccccc1[N+](=O)[O-])N1N=C(c2ccccc2)CC1(O)C(F)(F)F (stereo unspecified) | i | i | -9.28* | i | i
SMILES | RGS4 block | MrgX1 allo act | RGS4 act | MrgX1 agonist | MrgX1 antag
O=C(NCc1ccccc1)C12CC3CC(CC(C3)C1)C2 | i | i | i | i | i
NC(=O)N/N=C/c1ccccc1OCC(=O)NCc1ccccc1 | i | i | i | i | -4.8*
O=C(N[C@@H]1CCC(=O)N(CC[C@H](Sc2ccccc2)c2ccccc2)CC1)OCc1ccccc1 | i | i | i | i | i
c1ccc(Cc2noc(CN3CCCN(C4Cc5ccccc5C4)CC3)n2)cc1 | i | i | -6.97* | i | i
COc1cccc(C(=O)Oc2cc(C)[nH]c(=O)c2[N+](=O)[O-])c1OC | i | i | i | i | -4.77*
CC(=O)N1c2ccc(S(=O)(=O)N(C)CC(=O)NC(C)c3ccccc3)cc2CC1C (stereo unspecified) | i | i | i | i | i
COc1ccc(NC(=O)C2(c3ccccc3)CCCC2)cc1 | i | i | i | i | i
CCCCN(CCCC)C(=O)C1CC=CCC1C(=O)O (stereo unspecified) | i | i | i | i | -5.94*
O=C(CCS(=O)(=O)c1ccc(Br)cc1)NC1CCCCCC1 | i | i | i | i | i
CC(=O)Nc1ccc(S(=O)(=O)Oc2cccc(/C=N/N=C3/NC(=O)C(CC(=O)O)S3)c2)cc1 (stereo unspecified) | i | i | i | i | i
Cc1ccc(S(=O)(=O)N(CCC(=O)O)c2ccccc2)cc1 | i | i | i | i | i
O/N=C/c1cc(Br)ccc1OCc1ccccc1F | i | i | i | i | -7.38*
CC(C)(C)c1ccc(-n2ncc3c2CCCC3NC(=O)C2=NNC(=O)CC2)cc1 (stereo unspecified) | i | i | i | i | i
COc1cc(NC(=O)C2CCN(c3cnccn3)CC2)cc(OC)c1OC | i | i | i | i | i
CCN(CC)CCNC(=O)CCCNC(=O)Cn1cnc2sc(C)c(C)c2c1=O | i | i | i | i | -9.13*
C#CCN1C(=O)S/C(=C\c2ccc(-c3ccc(C(=O)O)cc3C)o2)C1=O | i | 8.07* | i | i | i
CC(=O)c1c(C)[nH]c(C(=O)NCC2CCCCC2)c1C | i | i | i | i | i
CC(=O)Nc1ccc(C2=NN(C)C(=NCc3ccccc3)SC2)cc1 | i | 7.75* | i | i | i
O=C(N/N=C/c1c[nH]c2ccc(Br)cc12)c1ccc2c(c1)OCO2 | i | i | i | 45.1* | i
C[N+](C)(C)CCOC(=O)C1(c2ccccc2)CCCC1 | i | i | -8.22* | i | i
O=C1NC(=Nc2ccc(Cl)cc2)/C(=C/c2ccco2)S1 | i | i | i | i | i
CC(/C=C1\SC(=S)N(NS(=O)(=O)c2ccccc2)C1=O)=C\c1ccccc1 | i | i | i | i | -8.8*
N/C(=N\OC(=O)c1cccs1)c1ccc(Cl)cc1 | i | i | i | i | -5.81*
CCOC(=O)CCSc1nc(C(C)(C)C)cc(C(F)(F)F)c1C#N | i | i | -7.22* | i | i
CCN(Cc1ccccc1)c1ccc(/C=N/N=C(N)N)cc1 | i | i | i | i | -5.47*
O=C(O)CC1=C(Nc2ccccc2)C(=O)N(c2ccccc2)C1c1ccc(Br)cc1 (stereo unspecified) | i | i | i | i | i
N#C/C(=C\c1c(N2CCN(Cc3ccccc3)CC2)nc2ccccn2c1=O)S(=O)(=O)c1ccccc1 | i | i | i | i | i

Source: PubChem BioAssay
